Measured values taken from ChEMBL document CHEMBL3352460, “Synthesis and biological evaluation of novel biaryl type α-noscapine congeners” (Bioorg Med Chem Lett, 2014).
Activity calls are given as the source filed them. The rule behind the calls is not given here.

Legend:
Format in all cases: functional, cell-based
[1] = test system: A549; assay: Antiproliferative activity against human A549 cells after 72 hrs by MTS assay; conditions: A549, 72 h
Method in brief: (§1)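 Cells grown in medium with L-glutamine, 10% fetal bovine serum and 1% penicillin/streptomycin, seeded at 5 × 10³ cells per well, then exposed for 72 h to a rising concentration series. Proliferation read by MTS reagent: 3 h incubation, absorbance at 490 nm. IC50 given as mean ± S.D. of three separate experiments.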

[2] = test system: HeLa; assay: Antiproliferative activity against human HeLa cells after 72 hrs by MTS assay; method in brief: as §1
[3] = test system: MCF7; assay: Antiproliferative activity against human MCF7 cells after 72 hrs by MTS assay; conditions: MCF7, 72 h; method in brief: as §1
[4] = test system: MCF7; assay: Induction of apoptosis in human MCF7 cells assessed as condensed chromatin at 25 uM after 72 hrs by DAPI staining-based fluorescence analysis
Method in brief: (§2)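 MCF-7 cells (2 × 10³) grown on poly-L-lysine-coated coverslips, treated at 25 µM for 72 h. Then fixed in cold methanol, washed in PBS, stained with DAPI and mounted. Nuclei imaged by fluorescence microscopy; apoptosis scored by nuclear condensation, membrane blebs and apoptotic bodies.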

[5] = test system: MCF7; assay: Induction of apoptosis in human MCF7 cells assessed as fragmented nuclei at 25 uM after 72 hrs by DAPI staining-based fluorescence analysis; method in brief: as §2

Structure (SMILES) | IC50 [1] | IC50 [2] | IC50 [3] | Activity [4] | Activity [5]
COc1ccc2c(c1OC)C(=O)O[C@@H]2[C@H]1c2c(c(-c3ccc(C(F)(F)F)cc3)c3c(c2OC)OCO3)CCN1C | 57.3 µM | 22.8 µM | 41.3 µM |  | 
CCOC(=O)c1ccc(-c2c3c(c(OC)c4c2OCO4)[C@H]([C@H]2OC(=O)c4c2ccc(OC)c4OC)N(C)CC3)cc1 | 53.1 µM | 21.2 µM | 40.7 µM | Active | Active
COc1ccc2c(c1OC)C(=O)O[C@@H]2[C@H]1c2c(cc3c(c2OC)OCO3)CCN1C [NOSCAPINE] | 62.9 µM | 24 µM | 42.3 µM |  | 
C=Cc1ccc(-c2c3c(c(OC)c4c2OCO4)[C@H]([C@H]2OC(=O)c4c2ccc(OC)c4OC)N(C)CC3)cc1 | 42.7 µM | 20.3 µM | 34.3 µM | Active | Active

Further compounds by falling IC50 [1], results first:

IC50 [1] | IC50 [2] | IC50 [3] | Structure (SMILES) | Activity [4] | Activity [5]
33.8 µM | 9 µM | 18.8 µM | CCOC(=O)c1cc(-c2c3c(c(OC)c4c2OCO4)[C@H]([C@H]2OC(=O)c4c2ccc(OC)c4OC)N(C)CC3)ccc1Cl | Active | Active
32.6 µM | 9.2 µM | 17.8 µM | COc1ccc2c(c1OC)C(=O)O[C@@H]2[C@H]1c2c(c(-c3cccc(NC(C)=O)c3)c3c(c2OC)OCO3)CCN1C | Active | Active
31.6 µM | 8.9 µM | 16.6 µM | COc1ccc2c(c1OC)C(=O)O[C@@H]2[C@H]1c2c(c(-c3cccnc3)c3c(c2OC)OCO3)CCN1C |  | 
